Test results reported in ChEMBL document CHEMBL3045365, “Chemical composition and antifungal activity of Salvia macrochlamys and Salvia recognita essential oils” (2006).

Experiments:
[1] = tested on: Colletotrichum gloeosporioides; assay: Antifungal activity against Colletotrichum gloeosporioides assessed as growth inhibition at 4 uL in 2 mM acetone by direct bioautography; format: functional
Method in brief: (§1)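 Standards applied at 2 mM in 4 μL acetone onto silica TLC plates and tested by direct bioautography against each Colletotrichum species. Activity read as clear inhibitory zone size (mm), reported as mean ± SEM. Technical-grade fungicides at 2 mM in 2 μL EtOH served as internal standards. Runs repeated multiple times in dose- and non-dose-response formats.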

[2] = tested on: Colletotrichum fragariae; assay: Antifungal activity against Colletotrichum fragariae assessed as growth inhibition at 4 uL in 2 mM acetone by direct bioautography; format: functional; method in brief: as §1
[3] = tested on: Colletotrichum acutatum; assay: Antifungal activity against Colletotrichum acutatum assessed as growth inhibition at 4 uL in 2 mM acetone by direct bioautography; format: functional; method in brief: as §1
[4] = tested on: Colletotrichum acutatum; assay: Antifungal activity against Colletotrichum acutatum assessed as growth inhibition at 2 uL in 2 mM EtOH by direct bioautography
[5] = tested on: Colletotrichum fragariae; assay: Antifungal activity against Colletotrichum fragariae assessed as growth inhibition at 2 uL in 2 mM EtOH by direct bioautography
[6] = tested on: Colletotrichum gloeosporioides; assay: Antifungal activity against Colletotrichum gloeosporioides assessed as growth inhibition at 2 uL in 2 mM EtOH by direct bioautography

Row | SMILES | inhibition zone (IZ) [1] [mm] | inhibition zone (IZ) [2] [mm] | inhibition zone (IZ) [3] [mm] | inhibition zone (IZ) [4] [mm] | inhibition zone (IZ) [5] [mm] | inhibition zone (IZ) [6] [mm]
1 | CC1(C)[C@H]2CC[C@]1(C)C(=O)C2 [(-)-CAMPHOR] | 0 | 0 | 0 |  |  | 
2 | CC12CCC(CC1=O)C2(C)C (stereo not drawn) [CAMPHOR] | 0 | 0 | 0 |  |  | 
3 | CC1(C)C2CCC1(C)C(O)C2 (stereo not drawn) [BORNEOL] | 0 | 0 | 0 |  |  | 
4 | CCCCNC(=O)n1c(NC(=O)OC)nc2ccccc21 [BENOMYL] |  |  |  | 18 | 18.33 | 19.33
5 | O=C1C2CC=CCC2C(=O)N1SC(Cl)(Cl)Cl (stereo not drawn) [CAPTAN] |  |  |  | 14.67 | 15 | 10.33
6 | CC1(C)[C@H]2CC[C@]1(C)[C@H](O)C2 [(-)-BORNEOL] | 0 | 0 | 0 |  |  | 
7 | Cc1cc(C2CC2)nc(Nc2ccccc2)n1 [CYPRODINIL] |  |  |  | 29.33 | 30.33 | 29.33
8 | Cc1ccc(C(C)C)cc1O [CARVACROL] | 3.5 | 3.4 | 4.5 |  |  | 
9 | Cc1ccc(C(C)C)c(O)c1 [THYMOL] | 0 | 0 | 0 |  |  | 
10 | CC12CCC(CC1)C(C)(C)O2 [EUCALYPTOL] | 0 | 0 | 0 |  |  | 
11 | CO/C=C(/C(=O)OC)c1ccccc1Oc1cc(Oc2ccccc2C#N)ncn1 [AZOXYSTROBIN] |  |  |  | 24.33 | 19.33 | 28.33
